Compound activity (PubChem BioAssay)
14-3-3 Bad inh – disrupts binding of bovine 14-3-3 zeta to phospho-Bad peptide; P63103; TR-FRET 14-3-3zeta/Dy647-pBad peptide displacement, 1 h; inhibition, % at 21.7 µM; actives 0.71% (n = 220,000); AID 781;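 active = inhibition above about 70%, limit read from the data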
Target sequence (P63103 whole entry, looked up): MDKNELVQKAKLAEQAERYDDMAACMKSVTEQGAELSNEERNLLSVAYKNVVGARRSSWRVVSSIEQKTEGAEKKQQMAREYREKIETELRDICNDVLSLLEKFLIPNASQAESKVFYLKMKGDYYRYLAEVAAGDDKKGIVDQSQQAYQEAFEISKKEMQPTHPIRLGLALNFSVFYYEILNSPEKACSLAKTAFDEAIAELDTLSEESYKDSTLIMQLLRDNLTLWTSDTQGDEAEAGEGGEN
eIF4E 4G PPI – inhibitors of eIF4E and eIF4G interaction in translation initiation. actives 0.37% (n = 220,000). P63073+Q04637. inhibition, % at 21.7 µM. TR-FRET eIF4E-eIF4GI(517-606) binding, 2 h;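 active = inhibition above about 30%, limit read from the data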
PERK inhibitor – inhibitors of human PERK kinase; CHO PERK-DD fusion, SEAP luminescence translation reporter; inhibition, % at 5.6 µM; actives 0.17% (n = 220,000); AID 1416;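 active = inhibition above the mean inhibition of all tested compounds plus 3 SD, set separately per screening campaign, cut at about 2.9% in these data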;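 note: PERK kinase domain activated by AP20187 dimerizer at 100 nM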
Hck Nef HTS – blocks Nef-activated human Hck kinase; P08631; Recombinant Hck-YEEI plus Nef, Z-Lyte FRET kinase assay; inhibition, % at 20 µM; actives 0.68% (n = 220,000); AID 463187;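 active = Hck-Nef kinase inhibition above about 50%, limit read from the data; inactive = inhibition below that limit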
p97 ATPase inh – blocks human p97 ATPase activity. inhibition, % at 8 µM. recombinant p97 ATPase, Kinase-Glo ATP luminescence, 3 h. actives 0.42% (n = 220,000); in the data active = inhibition above about 15%
Calb biofilm kill – mixtures killing C. albicans biofilm | C. albicans biofilm persisters + clotrimazole, fluorescence viability; primary screen in compound mixtures of four per well | inhibition, % at 7.6 µM | actives 0.02% (n = 120,000);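 active = inhibition above 30.3% in the primary screen of four-compound pools, then above 30% when the compound was retested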;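 note: compounds exposed to preformed 24 h biofilms for 48 h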
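System: C. albicans CAF4-2 wild-type biofilms; Medium: RPMI/MOPS medium, pH 7.0; Reagent: Clotrimazole, 50 µg/mL; Times: biofilm formation 24 h, compound exposure 48 h, 37 °C; Detection: 2-h Alamar Blue fluorescence, 535/590 nm excitation/emission; Evaluation: percent inhibition of biofilm viability.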
Hits are given with their value; [ ] = another dose, or the depositor's remark. An excerpt weighted towards active compounds, which were near 2.2% of everything screened.

Screening Cc1ccc(N2NC3(CCN(C(N)=O)CC3)NC2=O)cc1 returned 14-3-3 Bad inh inactive, eIF4E 4G PPI inactive, PERK inhibitor inactive, Hck Nef HTS inactive, p97 ATPase inh inactive and Calb biofilm kill inactive.
Cc1ccc(OCc2nc(-c3ccccn3)n[nH]2)cc1 was read as 14-3-3 Bad inh inactive, eIF4E 4G PPI 33.5[fluorescence artefact?], PERK inhibitor inactive, Hck Nef HTS inactive and p97 ATPase inh inactive.
For CCN(CC)S(=O)(=O)c1ccc(NC(=O)c2cccc3c2C(=O)N(CCOC)C3)cc1 the results were 14-3-3 Bad inh 84.1[fluorescence artefact?], eIF4E 4G PPI inactive, PERK inhibitor inactive, Hck Nef HTS inactive, p97 ATPase inh inactive and Calb biofilm kill inactive.
Screening Cc1ccc(C(=O)c2coc3c2C(=O)C(=O)c2ccccc2-3)cc1 returned 14-3-3 Bad inh inactive, eIF4E 4G PPI inactive, PERK inhibitor inactive, Hck Nef HTS inactive and p97 ATPase inh inactive.
NC(=O)[C@H](Cc1cc2ccccc2s1)NC(=O)[C@@H]1CC2(CC(c3cccc(NC(=O)[C@@H]4CCC(=O)N4)c3)=NO2)CN1C(=O)/C=C/Sc1ccccc1 (stereo partly drawn) was read as 14-3-3 Bad inh inactive, eIF4E 4G PPI inactive, PERK inhibitor inactive, Hck Nef HTS inactive, p97 ATPase inh 17.2 and Calb biofilm kill inactive.
For COCCNCC(=O)Nc1ccc(OC(F)(F)F)cc1 the results were 14-3-3 Bad inh inactive, eIF4E 4G PPI inactive, PERK inhibitor inactive, Hck Nef HTS inactive, p97 ATPase inh inactive and Calb biofilm kill inactive.
`CC(NC(=O)Cc1ccccc1)C1COc2ccccc2O1` (stereo not drawn) gave 14-3-3 Bad inh inactive, eIF4E 4G PPI inactive, PERK inhibitor 3.1, Hck Nef HTS inactive, p97 ATPase inh inactive and Calb biofilm kill inactive.
`Cc1ccc(-n2c(C)nn(CC#N)c2=O)cc1` gave 14-3-3 Bad inh 87, eIF4E 4G PPI inactive, PERK inhibitor inactive, Hck Nef HTS inactive, p97 ATPase inh inactive and Calb biofilm kill inactive.
`COc1ccc2cc(C(N)=O)c(=Nc3ccc(C)cc3)oc2c1` gave 14-3-3 Bad inh inactive, eIF4E 4G PPI inactive, PERK inhibitor inactive, Hck Nef HTS inactive, p97 ATPase inh inactive and Calb biofilm kill inactive.
For O=[N+]([O-])c1ccc2nc(SCc3ccccc3Cl)sc2c1 the results were 14-3-3 Bad inh inactive, eIF4E 4G PPI inactive, PERK inhibitor inactive, Hck Nef HTS inactive and p97 ATPase inh inactive.
`COc1ccc(C(=O)N2CCCc3ccccc32)cc1` gave 14-3-3 Bad inh 87.8, eIF4E 4G PPI inactive, PERK inhibitor inactive, Hck Nef HTS inactive and p97 ATPase inh inactive.
Screening CCN(CC)S(=O)(=O)c1ccc(OC)c(NC(=O)Cc2cccs2)c1 returned 14-3-3 Bad inh inactive, eIF4E 4G PPI 34, PERK inhibitor inactive, Hck Nef HTS inactive, p97 ATPase inh inactive and Calb biofilm kill inactive.
For COc1ccc(C(=O)Oc2cccnc2)cc1OC the results were 14-3-3 Bad inh 73, eIF4E 4G PPI inactive, PERK inhibitor inactive, Hck Nef HTS inactive and p97 ATPase inh inactive.
`COc1ccc(C(=O)N2C(=S)NC(=O)/C2=C\c2ccc(C)cc2)cc1` gave 14-3-3 Bad inh 84[fluorescence artefact?], eIF4E 4G PPI inactive, PERK inhibitor inactive, Hck Nef HTS inactive, p97 ATPase inh inactive and Calb biofilm kill inactive.
`COc1ccccc1NC(=O)c1cc2ccc(O)cc2o/c1=N\O` gave 14-3-3 Bad inh inactive, eIF4E 4G PPI inactive, PERK inhibitor inactive, Hck Nef HTS inactive and p97 ATPase inh inactive.
For Cc1nnc2sc(-c3ccc(NC(=O)c4cccnc4)cc3)nn12 the results were PERK inhibitor inactive, Hck Nef HTS inactive and p97 ATPase inh inactive.
`Cn1c(SCC(=O)Nc2cccc(F)c2)nc2c([nH]c3ccccc32)c1=O` gave 14-3-3 Bad inh inactive, eIF4E 4G PPI inactive, PERK inhibitor inactive, Hck Nef HTS inactive, p97 ATPase inh inactive and Calb biofilm kill inactive.
CCN(CC)C(=O)/C(=C\c1ccc(Br)cc1)NC(=O)c1ccccc1OC was read as 14-3-3 Bad inh inactive, eIF4E 4G PPI inactive, PERK inhibitor inactive, Hck Nef HTS inactive and p97 ATPase inh inactive.
Screening CC1(C)CC(=O)C(=Cc2cn(-c3ccccc3)nc2-c2ccc(Cl)cc2)C(=O)C1 returned 14-3-3 Bad inh inactive, eIF4E 4G PPI inactive, PERK inhibitor inactive, Hck Nef HTS inactive and p97 ATPase inh inactive.
For CN(C)c1cc(NC(=O)CN2CCCC2)c2ccccc2n1 the results were 14-3-3 Bad inh inactive, eIF4E 4G PPI inactive, PERK inhibitor inactive, Hck Nef HTS inactive, p97 ATPase inh inactive and Calb biofilm kill inactive.
